{"data": "Experimental data pooled from the literature", "organism": "Hepatitis C virus", "effect on": "viral replication", "action": "inhibitor", "setting": "replicon"}
{"SMILES": "C=C1/C(=C\\C=C2/CCC[C@]3(C)[C@@H]([C@H](C)CCCC(C)(C)O)CC[C@@H]23)C[C@@H](O)C[C@@H]1O", "test": "luciferase", "test system": "BM4-5, GETYPE1B", "setting": "5 days", "EC50": "1100 nM"}
{"SMILES": "O=C1N[C@H]2[C@H](CS[C@H]2CCCCC(=O)N2CCC[C@@H]2C(=O)Nc2ccc(/C=C/c3ccc(NC(=O)[C@H]4CCCN4C(=O)Cc4ccccc4)cc3)cc2)N1", "test system": "GETYPE1B", "EC50": "> 10000 nM"}
{"SMILES": "CCN1CCN(C2c3ccccc3-c3ccc(Br)cc32)CC1 (centres unmarked)", "test system": "Huh-7.5.1, GETYPE2A", "setting": "48 h", "EC50": "> 1000 nM"}
{"SMILES": "O=C1O[C@H]2[C@@H]3OC(=O)c4cc(O)c(O)c(O)c4-c4c(O)c(O)c5oc(=O)c6c(c(O)c(O)c7oc(=O)c4c5c76)-c4c(cc(O)c(O)c4O)C(=O)OC[C@H]3OC(O)[C@@H]2OC(=O)c2cc(O)c(O)c(O)c2-c2c1cc(O)c(O)c2O (mixture of isomers)", "test system": "Huh-7, GETYPE2A", "setting": "48 h", "EC50": "~100000 nM"}
{"SMILES": "COC(=O)N[C@H](C(=O)N1CCC[C@H]1c1ncc(-c2ccc(-c3ccc(-c4cnc([C@@H]5CCCN5C(=O)[C@@H](NC(=O)OC)C(C)C)[nH]4)cc3)cc2)[nH]1)C(C)C", "test system": "GETYPE1B", "EC50": "0.009 nM"}
{"SMILES": "C=C1CC[C@H](O)C/C1=C/C=C1\\CCC[C@]2(C)[C@@H]([C@H](C)/C=C/[C@H](C)C(C)C)CC[C@@H]12", "test": "luciferase", "test system": "BM4-5, GETYPE1B", "setting": "5 days", "EC50": "14200 nM"}
{"SMILES": "CN1CCN([C@@H](c2ccccc2)c2ccc(Cl)cc2)CC1", "test system": "Huh-7.5.1, GETYPE2A", "setting": "48 h", "EC50": "24 nM"}
{"SMILES": "COc1nc(N)nc2c1ncn2[C@@H]1O[C@H](COP(=O)(N[C@@H](C)C(=O)OCC(C)(C)C)Oc2cccc3ccccc23)[C@@H](O)[C@@]1(C)O (some centres unmarked)", "test system": "GETYPE2A", "setting": "96 h", "EC50": "7.3 nM"}
